According to ChEMBL document CHEMBL2062366, “Synthesis and biological evaluation of purpurealidin E-derived marine sponge metabolites: aplysamine-2, aplyzanzine A, and suberedamines A and B” (2012):
In brackets after ≈: the same amount, converted by molar mass. Activity calls are given as the source filed them. The calls are words filed in the database; no cut-off is given here.

Tested on: Mycobacterium tuberculosis
Test: Antimycobacterial activity against Mycobacterium bovis BCG after 2 weeks by spot culture growth inhibition assay
Type: functional
Settings: variant bovis BCG
Summary of the method: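 BCG grown in rolling bottles in 7H9 + 10% ADC + 0.05% Tween 80 to midexponential phase, quality-checked by Ziehl−Neelsen staining. Culture diluted to 10³ cfu/mL; 10 μL spotted onto 7H10 agar + 10% OADC containing compound, 37 °C for 2 weeks. Controls: DMSO (negative), isoniazid (positive). MIC = lowest concentration with no growth.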

SMILES	MIC
CN(C)CCCOc1c(Br)cc(CCN)cc1Br	inactive

Same assay, conditions: variant bovis BCG, 336 h

SMILES	MIC
COc1ccc(C/C(=N\O)C(=O)NCCc2cc(Br)c(OCCCN(C)C)c(Br)c2)cc1Br	25 µg/mL (≈ 38.4 µM)
CNC(Cc1cc(Br)c(OC)c(Br)c1)C(=O)NCCCOc1c(Br)cc(CCN(C)C)cc1Br.Cl (stereo unspecified) [ANOMOIAN A]	25 µg/mL
COc1c(Br)cc(C[C@@H](C(=O)NCCc2cc(Br)c(OCCCN(C)C)c(Br)c2)N(C)C)cc1Br [APLYZANZINE A]	25 µg/mL (≈ 33.6 µM)
COc1ccc(C[C@H](N)C(=O)NCCc2cc(Br)c(OCCCN(C)C)c(Br)c2)cc1Br [SUBEREDAMINE A]	50 µg/mL (≈ 78.6 µM)
CN[C@@H](Cc1ccc(OC)c(Br)c1)C(=O)NCCc1cc(Br)c(OCCCN(C)C)c(Br)c1 [SUBEREDAMINE B]	40 µg/mL (≈ 61.5 µM)
